The test system of series [1] is Cortical neurone. The experiment in a line: Neuroprotective activity against kainate-induced cell damage in mouse primary cortical neurons assessed as reduction in kainate-induced neurofilament loss by measuring increase in MAPK level at 1 uM pretreated followed by kainate challenge measured after 18 hrs by fluorescence assay. The format is functional, cell-based. The note with it: in the assay text read “MAP2” for “MAPK”. In a few lines:
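Mouse primary cortical neurons cultured as previously described; dendritic processes stained with anti-MAP2 antibody. Cell-profile perimeter measured by image analysis, each condition normalized to kainate-only.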

Series [2] has as its system Cortical neurone. The experiment in a line: Neuroprotective activity against kainate-induced cell death in mouse primary cortical neurons by MTT assay. The series is classed as functional, cell-based. (Formazan colour is commonly taken as a measure of viable cells.)
For series [3], the species on record is Mus musculus. The experiment in a line: Neuroprotective activity against kainate-induced cell death in mouse primary motor neurons by caspase activation method. The format is functional.
Series [4] deals with Cortical neurone. The experiment in a line: Neuroprotective activity against kainate-induced cell death in mouse primary cortical neurons by caspase activation method. The format is functional, cell-based.
The subject of series [5] is Cortical neurone. The series can be described thus: Neuroprotective activity against kainate-induced cell death in mouse primary cortical neurons by cell counting method. The series is classed as functional, cell-based.
The species named for series [6] is Mus musculus. The experiment in a line: Neuroprotective activity against kainate-induced cell death in mouse primary motor neurons by MTT assay. The format is functional.
For series [7], the species on record is Mus musculus. The series can be described thus: Neuroprotective activity against kainate-induced cell damage in mouse primary motor neurons assessed as reversal of kainate-induced neuronal length preceding cell death by fluorescence assay. The format is functional. In a few lines:
(§1)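 Mouse primary motor neurons, fixed after treatment and stained with SMI-32 for neurofilaments, then fluorescently imaged. Sholl analysis counted process intersections at each 100 μm radius from the cell centre. Ten cells per condition, three independent experiments, data pooled.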

The species entered for series [8] is Mus musculus. The series can be described thus: Neuroprotective activity against kainate-induced cell death in mouse primary motor neurons by cell counting method. The series is classed as functional.
For series [9], the system named is Cortical neurone. The experiment in a line: Neuroprotective activity against kainate-induced cell damage in mouse primary cortical neurons assessed as reversal of kainate-induced reduction in calcium flux by fura-2-AM dye based fluorescence assay. The series is classed as functional. In a few lines:
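Mouse primary cortical neurons loaded with fura-2AM for 45 min, washed, then depolarized with 10 mM KCl to drive Ca2+ entry through voltage-gated calcium channels. Flux read on a plate-based system.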
Background: Calcium flux is commonly read through the fluorescence of an indicator in the cells.

The species entered for series [10] is Mus musculus. The experiment in a line: Neuroprotective activity against kainate-induced cell damage in mouse primary motor neurons assessed as reversal of kainate-induced neuronal length preceding cell death at […] by fluorescence assay. The format is functional. In a few lines:
as §1

Another series relates to Rattus norvegicus. The series can be described thus: Protection against glutamate-induced seizures in ip dosed Sprague-Dawley rat pretreated for 30 mins followed by glutamate challenge and measured for 30 mins. The series is classed as functional.
The subject of series [11] is Cortical neurone. The experiment in a line: Toxicity in mouse primary cortical neurons assessed as MAP2 loss by fluorescence assay. The series is classed as cell-based. In a few lines: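 MAP2 immunostaining of dendritic processes in mouse primary cortical neurons, with cell-profile perimeter measured by image analysis.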
The species named for series [12] is Mus musculus. The experiment in a line: Neuroprotective activity against kainate-induced cell damage in mouse primary motor neurons assessed as reversal of kainate-induced neuronal length preceding cell death at 500 nM by fluorescence assay. The format is functional. In a few lines:
as §1

Activity calls are given as the source filed them.

Take `N=c1sc2cc(OC(F)(F)F)ccc2n1CCn1cc(-c2ccccc2)nn1`: the outcome in the series on Cortical neurone [1], in the series with Cortical neurone [2], in the series filed under Mus musculus [3], with Cortical neurone [4], in the series with Cortical neurone [5] and in the series filed under Mus musculus [6] was inactive. For the same molecule, the outcome in the series filed under Mus musculus [7] and in the series listed under Mus musculus [8] was inactive. Also, the outcome in the series on Cortical neurone [9] was Active.
As to `N=c1sc2cc(OC(F)(F)F)ccc2n1CCn1cc(-c2ccc(Br)cc2)nn1`, the outcome in the series with Cortical neurone [1] and with Cortical neurone [9] was Active. Moreover, the outcome with Cortical neurone [2], in the series filed under Mus musculus [3], in the series with Cortical neurone [4], in the series on Cortical neurone [5], in the series filed under Mus musculus [6] and in the series listed under Mus musculus [7] was inactive. Moreover, the outcome in the series listed under Mus musculus [8] was inactive.
For orientation: ED50 means the midpoint of the dose-response relation. With `Nc1nc2ccc(OC(F)(F)F)cc2s1` [RILUZOLE], the result in the series on Cortical neurone [1], in the series with Cortical neurone [2], in the series filed under Mus musculus [3], with Cortical neurone [4], with Cortical neurone [5] and in the series listed under Mus musculus [6] was inactive. In the series filed under Mus musculus [8], the result was inactive. Besides, the result in the series listed under Mus musculus [10] was Active. Besides, in the series on Rattus norvegicus, the 50% effective dose (ED50) was 3.2 mg/kg.
Consider `N=c1sc2cc(OC(F)(F)F)ccc2n1CCN1CCC(c2ccccc2)CC1`, for which the ED50 in the series on Rattus norvegicus came out at 3 mg/kg.
Still for that read-out and setting: the figure for `N=c1sc2cc(OC(F)(F)F)ccc2n1CCN1CCN(c2ccccc2)CC1` is 3.5 mg/kg.
For the molecule `CCc1ccc(-c2cn(CCn3c(=N)sc4cc(OC(F)(F)F)ccc43)nn2)cc1`, the outcome in the series with Cortical neurone [1] and with Cortical neurone [9] was Active. For the same molecule, the result in the series on Cortical neurone [2], in the series listed under Mus musculus [3], with Cortical neurone [4], in the series on Cortical neurone [5], in the series listed under Mus musculus [6] and in the series filed under Mus musculus [7] was inactive. For the same molecule, the result in the series filed under Mus musculus [8] was inactive.
For the molecule `COC(=O)c1ccc(-c2cn(CCn3c(=N)sc4cc(OC(F)(F)F)ccc43)nn2)cc1`, the outcome in the series with Cortical neurone [1], with Cortical neurone [2], in the series listed under Mus musculus [3], with Cortical neurone [4], in the series on Cortical neurone [5] and in the series filed under Mus musculus [6] was inactive. Besides, the result in the series filed under Mus musculus [8] was inactive. The Activity entry in the series with Cortical neurone [11] is “Toxic”. In the series on Cortical neurone [9], the result was Active.
Regarding `N=c1sc2cc(OC(F)(F)F)ccc2n1CCn1cc(-c2ccncc2)nn1`, the result in the series with Cortical neurone [1], in the series listed under Mus musculus [12] and in the series with Cortical neurone [9] was Active. Also, the outcome in the series with Cortical neurone [2], in the series listed under Mus musculus [3], in the series with Cortical neurone [4], in the series on Cortical neurone [5], in the series filed under Mus musculus [6] and in the series filed under Mus musculus [8] was inactive.
Turning to `CCCc1cn(CCn2c(=N)sc3cc(OC(F)(F)F)ccc32)nn1`, the result with Cortical neurone [1], with Cortical neurone [2], in the series listed under Mus musculus [3], in the series with Cortical neurone [4], in the series with Cortical neurone [5] and in the series listed under Mus musculus [6] was inactive. Also, the outcome in the series listed under Mus musculus [8] was inactive. Further, the outcome with Cortical neurone [9] was Active.
Regarding `N=c1sc2cc(OC(F)(F)F)ccc2n1CCn1cc(-c2cccc(Cl)c2)nn1`, the outcome in the series on Cortical neurone [1], in the series with Cortical neurone [2], in the series filed under Mus musculus [3], in the series on Cortical neurone [4], with Cortical neurone [5] and in the series listed under Mus musculus [6] was inactive. For the same molecule, the result in the series listed under Mus musculus [8] was inactive. In addition, in the series with Cortical neurone [9], the outcome was Active.
For `Cc1ccccc1-c1cn(CCn2c(=N)sc3cc(OC(F)(F)F)ccc32)nn1`, the outcome in the series on Cortical neurone [1], in the series with Cortical neurone [2], in the series listed under Mus musculus [3], in the series on Cortical neurone [4], in the series with Cortical neurone [5] and in the series filed under Mus musculus [6] was inactive. Also, the outcome in the series filed under Mus musculus [8] was inactive. The result with Cortical neurone [9] was Active.
Take `Cc1cccc(-c2cn(CCn3c(=N)sc4cc(OC(F)(F)F)ccc43)nn2)c1`: the result with Cortical neurone [1], with Cortical neurone [2], in the series filed under Mus musculus [3], in the series with Cortical neurone [4], in the series on Cortical neurone [5] and in the series listed under Mus musculus [6] was inactive. Further, the result in the series filed under Mus musculus [8] was inactive. For the same molecule, in the series with Cortical neurone [9], the result was Active.
Regarding `N=c1sc2cc(OC(F)(F)F)ccc2n1CCn1cc(-c2cc(F)cc(F)c2)nn1`, the outcome with Cortical neurone [1], with Cortical neurone [2], in the series filed under Mus musculus [3], with Cortical neurone [4], in the series on Cortical neurone [5] and in the series filed under Mus musculus [6] was inactive. In addition, the outcome in the series filed under Mus musculus [8] was inactive. The result in the series with Cortical neurone [9] was Active.

The record behind these values is ChEMBL document CHEMBL4145631, “Riluzole-Triazole Hybrids as Novel Chemical Probes for Neuroprotection in Amyotrophic Lateral Sclerosis” (ACS Med Chem Lett, 2018).
